Assay results gathered from unrelated publications.
Each line is one published result; the experiments were not run side by side.
Target: Casein kinase I isoform alpha-like (CSNK1A1L, Homo sapiens, UniProt Q8N752)
Residues used in one study (Q8N752 1-337): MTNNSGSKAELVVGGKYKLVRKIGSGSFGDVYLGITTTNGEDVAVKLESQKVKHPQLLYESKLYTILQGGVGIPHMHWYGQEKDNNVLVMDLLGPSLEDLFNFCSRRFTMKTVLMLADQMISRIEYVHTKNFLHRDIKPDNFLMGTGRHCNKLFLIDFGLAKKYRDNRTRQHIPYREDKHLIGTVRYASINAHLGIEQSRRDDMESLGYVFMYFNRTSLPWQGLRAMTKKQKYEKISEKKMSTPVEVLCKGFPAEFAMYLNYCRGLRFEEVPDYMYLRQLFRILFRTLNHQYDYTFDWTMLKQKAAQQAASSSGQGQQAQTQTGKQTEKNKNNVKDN

| SMILES | assay | setting | remaining binding |
| --- | --- | --- | --- |
| C=CC(=O)N1CCC(C(=O)NCC(=O)N2CCN(c3nc(-c4cnc(N)nc4C(F)F)nc(N4CCOCC4)n3)CC2)CC1 | binding, competition with immobilised ligand | 1 µM | 100% |
| F[C@@H]1CCN(c2nccc(-c3cnn4ncccc34)n2)C1 | binding | 1 µM | 100% |
| Cc1nccc(COC(=O)N2C[C@@H]3[C@@H](CNC(=O)c4ccc5[nH]nnc5c4)[C@@H]3C2)n1 | cell-free assay, competition with immobilised ligand | 1 µM | 100% |
| N[C@H]1CCN(c2nccc(-c3cnn4ncccc34)n2)C1 | binding | 1 µM | 100% |
| COc1ccc2c(c1)O[C@H](c1ccc(OC)c(OC)c1)C[C@@H]2NC(=O)C1(c2ccc3c(c2)OC(F)(F)O3)CC1 | cell-free assay, competition with immobilised ligand | 1 µM | 100% |
| c1cncc(-c2cccc(Nc3nccc(NC4CCCCC4)n3)c2)c1 | binding, competition with immobilised ligand | 10 µM | 92% |
| COc1cnc(Nc2cccc(S(N)(=O)=O)c2)nc1N1CCN(c2ccccc2)C(=O)C1 | binding, competition with immobilised ligand | 1 µM | 100% |
| CNC(=O)Nc1ccc2c(c1)CC[C@@]21OC(=O)N(CC(=O)N(Cc2ccc(F)cc2)[C@@H](C)C(F)(F)F)C1=O | cell-free assay, competition with immobilised ligand | 1 µM | 88% |
| O=C(c1ccc(Nc2ncc(Cl)c(-c3cc4ccccc4s3)n2)cc1)N1CCC(N2CCCC2)CC1 | binding, competition with immobilised ligand | 1 µM | 100% |
| CN(C(=O)c1ccccc1)c1cc(N(C)c2ccc3c(c2)CCc2ccc(C(=O)NCCN4CCOCC4)cc2C3=O)ccc1F | cell-free assay, competition with immobilised ligand | 1 µM | 100% |
| O=C(c1ccc(Nc2nccc(-c3cc4ccccc4s3)n2)cc1)N1CCC(N2CCCC2)CC1 | binding, competition with immobilised ligand | 1 µM | 98% |
| CC(C)CC(=O)N1CCc2nc(-c3ccc(Br)cc3)nc(N(C)Cc3ccccc3)c2C1 | cell-free assay, competition with immobilised ligand | 0.1 µM | 100% |
| O=C(NCC1CCOCC1)c1n[nH]cc1NC(=O)c1c(F)cccc1F | binding, competition with immobilised ligand | 1 µM | 85% |
| CN(C)c1ncc(F)c(-c2cnn3ncccc23)n1 | binding | 1 µM | 100% |
| O=C(NCCCN1CCOCC1)c1ccc(Nc2nccc(-c3cc4ccccc4s3)n2)cc1 | binding, competition with immobilised ligand | 1 µM | 91% |
| CN(C)c1nccc(-c2cnn3ncccc23)n1 | binding | 1 µM | 98% |
| FC(F)(F)Oc1cccc(-c2cnc3ccc(-c4ccncc4)nn23)c1 | cell-free assay, competition with immobilised ligand | 5 µM | 90% |
| COc1ccnn2ncc(-c3ccnc(N(C)C)n3)c12 | binding | 1 µM | 91% |
| CCN1CCN(Cc2ccc(C(=O)Nc3ccc(C)c(Oc4ccc5c(c4)CC(=O)N5)c3)cc2C(F)(F)F)CC1 | binding, competition with immobilised ligand | 1 µM | 100% |
| C[C@@H]1CCN(c2nccc(-c3cnn4ncccc34)n2)C1 | binding | 1 µM | 81% |
| CCCOc1ccc([C@@H]2[C@@H](C(=O)O)[C@H](c3ccc4c(c3)OCO4)CN2CC(=O)Nc2c(CC)cccc2CC)cc1 | cell-free assay, competition with immobilised ligand | 1 µM | 94% |
